Compound activity from PubChem.
Rows were chosen to be rich in hits. Some 1.9% of all compounds tested hit in one or more screens of this group.
N-glyco inh: increase of ERlucT glycosylation luciferase signal, primary screen, N-linked glycosylation inhibitor project, D54 ERlucT cells, luminescence, set 2; AID 588692, 2011; reporter increase, % at 12.5 µM; D54 ERlucT glycosylation luciferase reporter, 24 h; percent of 100 nM tunicamycin response; 360,000 tested, 0.23% active;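 active = mean luciferase reporter signal, scaled so untreated is 0 and the glycosylation-blocking control 100, at or above a set limit in every replicate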;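 note: luciferase carries N-glycosylation sites so blocking glycosylation raises the light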
UCH37 inh: inhibitors of human UCH37 deubiquitinase, primary screen, biochemical, Ub-AMC cleavage, fluorescence; purified proteasome/UCH37; inhibition, % (concentration not given with the values); 330,000 tested, 0.33% active; AID 588478, 2011; Ubiquitin carboxyl-terminal hydrolase isozyme L5 (Homo sapiens), Q9Y5K5;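 active = mean inhibition over replicate wells above about 20%, limit read from the data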
Target sequence (Q9Y5K5 whole entry, looked up): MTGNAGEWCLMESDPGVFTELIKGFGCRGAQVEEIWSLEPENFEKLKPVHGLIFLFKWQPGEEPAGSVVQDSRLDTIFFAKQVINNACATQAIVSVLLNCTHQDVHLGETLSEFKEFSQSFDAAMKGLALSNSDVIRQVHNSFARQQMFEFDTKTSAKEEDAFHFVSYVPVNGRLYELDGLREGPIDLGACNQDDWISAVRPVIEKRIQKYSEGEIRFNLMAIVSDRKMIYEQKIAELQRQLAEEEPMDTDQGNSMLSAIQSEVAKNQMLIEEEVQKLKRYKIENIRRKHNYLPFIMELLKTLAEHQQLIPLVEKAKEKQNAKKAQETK
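system = Proteasome-associated human UCH37 deubiquitinase | amount = 0.15 nM proteasome as dispensed | medium = pH 7.4 Tris-HCl (50 mM) with ovalbumin, ATP-MgCl2, DTT | incubation = 30 min preincubation with enzyme, 25 min cleavage at room temperature | detection = AMC fluorescence 355/460 nm | read-out basis = percent inhibition | controls = no-proteasome and no-compound wells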
MsrA inh: bovine MsrA enzyme inhibitors, primary screen, biochemical, absorbance, HTS; Methionine sulfoxide reductase A (Bos taurus); purified bovine MsrA, absorbance read-out; inhibition, % at 15.5 µM; 360,000 tested, 0.75% active
Vif inh: HIV Vif self-association inhibitors, primary screen, imaging, HEK293T, single point | inhibition, % at 7.49 µM | HEK293T cells, Vif self-association by quenched fluorescence, 24 h | AID 602346, 2012 | 340,000 tested, 0.35% active; in the data active = inhibition above about 50%, passing the limit was not always enough
bovine MsrA act: bovine MsrA enzyme activators, primary screen, biochemical, absorbance, HTS | purified bovine MsrA, absorbance read-out | 360,000 tested, 0.3% active | activation, % at 10.6 µM | Methionine sulfoxide reductase A (Bos taurus); in the data active = activation above about 7.5%
aDG glyco up: activators of alpha-DG glycosylation, primary screen, uHTS, Pro5-aDG cells, AlphaScreen; AID 624168, 2012; alpha-DG glycosylation AlphaScreen (IIH6); 0% Pro5, 100% B10-LARGE cell signal; activation, % at 10 µM; 360,000 tested, 0.22% active;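 active = activation of at least 8% versus controls, or a plate z-score of at least 8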;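 note: Pro5 are CHO cells carrying HIG-tagged alpha-DG that lacks glycosylation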
MsrA conf: bovine MsrA inhibitors, retest, confirmation, biochemical, absorbance, HTS. shares compounds with MsrA inh. purified bovine MsrA, absorbance read-out. inhibition, % at 15.5 µM. 2,300 tested, 41% active. AID 651822, 2012;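 note: coupled to thioredoxin reductase with NADPH and selenocystamine and DMSO as substrate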
Numbers stand for hits; – = inactive; ? = inconclusive; · = no result given. Cut-off read from the data, not from the text of the source, unless noted: active = inhibition above about 4.5%; inactive = the rest.

SMILES | N-glyco inh | UCH37 inh | MsrA inh | Vif inh | bovine MsrA act | aDG glyco up | MsrA conf
Cc1noc(/C=C/c2cccnc2)c1[N+](=O)[O-] | – | – | 5.3 | – | – | – | –
N#C/C(C(=O)N1CCCCC1)=C1\Nc2ccccc2S1 | – | – | 8.2 | – | – | – | 5.0
Cc1nn(-c2ccccc2)c(N2CCCC2)c1/C=N/NC(=O)c1cc(-c2ccccn2)nc2ccccc12 | – | · | – | – | – | – | ·
CNC(=S)NN=Cc1ccc(-c2cccc(C(=O)O)c2)o1 | · | – | · | · | · | · | ·
CSc1nc(O)c(C=C2C=Nc3ccccc32)[nH]1 | · | – | · | · | · | · | ·
CCOc1cc2c(cc1C=O)OC(C)C2 (configuration not stated) | – | – | 4.8 | ? | – | – | –
CSc1nc(N2CCOCC2)c2c(c1C#N)CCCCC2 | – | – | 5.5 | – | – | – | –
O=Cc1cnc(N2CCCCC2)s1 | – | – | 5.0 | – | – | – | 6.9
CCCCN=c1scc(-c2ccc3c(c2)NC(=O)CO3)n1N=C1CCCC1 | – | – | · | – | – | – | ·
O=C(COC(=O)c1cccs1)Nc1cccc(S(=O)(=O)NC2=NCCCCC2)c1 | – | – | – | – | – | – | ·
CCN(CC)c1ccc(/C=N/NC(=O)CNC(=O)c2ccccn2)cc1 | – | · | 6.0 | – | – | – | –
CCOc1ccc(Br)cc1C(C)=NNC1=NCCN1 | · | – | · | · | · | · | ·
NS(=O)(=O)c1ccc(NC(=S)NNC(=O)c2ccc(Br)o2)cc1 | – | – | 4.9 | – | – | – | –
COc1ccc(-c2cc(C(F)F)n3ncc(C(=O)N4CCc5ccccc54)c3n2)cc1 | – | – | – | – | – | – | ·
C=CCSc1nc2sc3c(c2c(=O)n1-c1ccccc1)CCN(C)C3 | – | – | 4.9 | – | – | – | –
CC(=NN=C(C)c1cccc(N)c1)c1cccc(N)c1 | · | – | · | · | · | · | ·
COc1cccc2cc3c(=O)oc4ccccc4c3nc12 | – | – | 19 | – | – | – | 13
COc1cccc(/C=C2\SC(=O)N(CC(=O)NC3CCS(=O)(=O)C3)C2=O)c1 (configuration not stated) | – | – | 4.8 | – | – | – | –
Cc1nn(Cc2ccc(Cl)cc2)c(=O)n1N(C)c1ncc(C(F)(F)F)cc1Cl | – | – | 15 | – | – | – | 13
O=Cc1ccc(-c2cccc(C(=O)O)c2)o1 | – | – | 4.7 | – | – | – | –
CCCCn1c(SCC(=O)Nc2ccc3c(c2)OCCO3)nnc1C(CC)N(C)C (configuration not stated) | – | – | – | – | – | – | ·
Cc1cc(C(=O)NN=Cc2c3ccccc3cc3ccccc23)n[nH]1 | · | – | · | · | · | · | ·
O=C1OC(Nc2ncccn2)c2ccccc21 (configuration not stated) | – | – | – | – | – | – | ·
O=C(O)c1cccc(Nc2nc(C(F)(F)F)nc3ccccc23)c1 | – | – | 4.7 | – | – | – | –
CCOC(=O)CSC1=C(C#N)C(=O)NC(c2ccc(OC)c(OC)c2)S1 (configuration not stated) | – | – | – | ? | – | – | ·
SMILES | N-glyco inh | UCH37 inh | MsrA inh | Vif inh | bovine MsrA act | aDG glyco up | MsrA conf
COc1ccc(C(C)=NNC(=S)NCc2ccco2)cc1 | · | – | · | · | · | · | ·
O=[N+]([O-])c1cc(Br)c(O)c(C=NNc2nnnn2-c2cccc3ccccc23)c1 | · | – | · | · | · | · | ·
O=S(=O)(O)c1cc(Cl)cc(N=Nc2ccc(O)cc2O)c1O | – | · | – | – | – | – | ·
c1ccc(Cn2nnnc2C(c2ccccc2)N2CCN(c3nc4ccccc4s3)CC2)cc1 (configuration not stated) | – | – | – | – | – | – | ·
COc1cc(/C=C2\C(=O)ON=C2c2ccccc2)cc(Br)c1O | – | – | 5.5 | – | – | – | –
CCN(CC)c1ccc(/C=N/NC(=O)CC(C)C)cc1 | – | · | 5.6 | – | – | – | –
Cn1c(=O)[nH]c(Nc2ccccc2)c([N+](=O)[O-])c1=O | – | – | 6.4 | – | – | – | –
CC(=O)c1ccc(NC(=O)/C(=C\c2cccs2)NC(=O)c2ccco2)cc1 | – | – | 5.0 | – | – | – | 4.7
CN(C)c1ccc(C=Nn2c(C3CCCCC3)n[nH]c2=S)cc1 | · | – | · | · | · | · | ·
CCC(=O)Nc1ccc(C(=O)N/N=C/c2c(C)[nH]c3ccccc23)cc1 | – | · | 6.5 | – | – | – | 4.9
O=C1C2C3C=CC(C4CC34)C2C(=O)N1N=Cc1ccc([N+](=O)[O-])o1 (configuration not stated) | · | – | · | · | · | · | ·
CC1OC(Oc2ccc3ccc(=O)oc3c2-c2c(O)ccc3cc(Oc4ccc5ccc(=O)oc5c4)c(=O)oc23)C(O)C(O)C1O (configuration not stated) | – | – | 4.8 | – | – | – | –
COc1cc2c(cc1C=O)OC(C)C2 (configuration not stated) | – | – | – | – | – | – | ·
Cc1ccc(C(=O)C2=C(O)C(=O)N(CCCN(C)C)C23C(=O)N(C)c2ccccc23)o1 (configuration not stated) | – | – | 5.6 | – | – | – | 6.4
Cc1csc2ncc(C(=O)N3c4ccccc4CC3C)c(=O)n12 (configuration not stated) | – | – | 6.4 | · | – | – | –
CCOC(=O)C1=Nc2ccccc2C1=[N+]=[N-] | – | · | 5.7 | – | – | – | –
CC(=O)c1cccc(NC(=S)NC(=O)c2ccccc2)c1 | – | – | – | – | – | – | ·
Cc1noc(C)c1NC(=O)N(C)C[C@H]1Oc2ccc(NC(=O)NC(C)C)cc2C(=O)N([C@H](C)CO)C[C@H]1C | – | – | – | – | – | – | ·
CN(C)N=Nc1nc2c(c(=O)n(C)c(=O)n2C)n1C | – | – | 5.8 | – | – | – | –
CC(=O)Nc1nonc1NC(C)=O | – | – | – | – | – | – | ·
